Measured values pooled from the literature.
Compare with care: the assays were run in different laboratories.

The Cmax of CNCCN(C)c1cc(C#N)cc(CCc2cc(C)cc(N)n2)c1 is reported as 50.8 ng/mL (male BALB/c mouse, plasma; oral, 10 mg/kg).
For COc1cc2c(Nc3ccc(Cl)c(Cl)c3F)ncnc2cc1OC[C@@H]1C[C@@H]2CN(C)C[C@@H]2C1, the Cmax was 3780 ng/mL (FVB mouse, plasma; oral, 70 mg/kg, single dose).
CC(C)(O)c1cn(-c2ccc(-c3cccc(S(C)(=O)=O)c3)cc2)c(C(C)(C)c2ccccc2Cl)n1 has a Cmax of 15 µM (male C57BL/6 mouse, serum; oral, 10 mg/kg).
COC(=O)CN(CCCc1ccccc1)CC(=O)N[C@@H](Cc1c[nH]cn1)c1nc(C)no1 gave a Cmax of 1000 ng/mL (male C57BL/6 mouse, plasma; intraperitoneal, 30 mg/kg).
For COc1ccc2c3c1O[C@H]1C[C@@H](OC(=O)c4ccccc4)C=C[C@@]31CCN(C)C2, the Cmax was 4810 ng/g (mouse, brain; intravenous, 3 mg/kg).
For Cc1c2c(n(-c3ccc(F)cc3Cl)c1-c1ccc(OS(=O)(=O)CCC(F)(F)F)cc1)CCN(N1CCCCC1)C2=O, the Cmax was 0.04 µM (mouse, plasma; oral, 6 µmol/kg, single dose).
COc1ccc2nc(-c3ccccn3)c(N(C)c3ccc(F)cc3)n2c1 gave a Cmax of 1440 ng/mL (male CD-1 mouse, plasma; oral, 50 mg/kg, fasted).
For CNC(=O)[C@H](Cc1c[nH]cn1)NC(=O)CN(CCCc1ccccc1)CC(=O)O, the Cmax was 11000 ng/mL (male C57BL/6 mouse, plasma; intraperitoneal, 30 mg/kg).
The Cmax of CCc1ccc(Cc2cc([C@@H]3O[C@H](CO)[C@@H](O)[C@H](O)[C@H]3O)cc3c2CCC3)cc1 is reported as 1830 ng/mL (male C57BL/6 mouse, plasma; oral, 3 mg/kg).
COc1ccc(C(O)COc2ccc(-c3csc(-c4ccc(OCC(O)c5ccc(OC)c(OC)c5)cc4)n3)cc2)cc1OC (centres unmarked) has a Cmax of 7680 ng/mL (C57BL/6 mouse, plasma; oral, 75 mg/kg).
NC[C@@H]1O[C@H](O[C@H]2[C@@H](O)[C@H](O[C@@H]3[C@@H](O)[C@H](N)C[C@H](N)[C@H]3O[C@H]3O[C@H](CO)[C@@H](O)[C@H](O)[C@H]3N)O[C@@H]2CO)[C@H](N)[C@@H](O)[C@@H]1O has a Cmax of 690 ng/mL (male BALB/c mouse, plasma; oral, 500 mg/kg).
For Cc1ccc(NC(=O)c2ccc(CN3CCN(C)CC3)cc2)cc1Nc1nccc(-c2cncc(-c3oncc3C)c2)n1, the Cmax was 5060 ng/mL (male C57BL/6 mouse, plasma; oral, 100 mg/kg/day).
With Nc1ncc(-c2ccncc2)nc1Nc1ccc2[nH]ccc2c1 the Cmax was 7 µM (male C57BL/6 mouse, plasma; oral, 30 mg/kg).
The Cmax of CC1(C)CC[C@]2(C(=O)O)CC[C@]3(C)C(=CC[C@@H]4[C@@]5(C)C[C@@H](O)[C@H](OC(=O)/C=C/c6ccc(O)cc6)C(C)(C)[C@@H]5CC[C@]43C)[C@@H]2C1 (relative stereo) is reported as 1.75 µM (mouse, brain; intraperitoneal, 85 µmol/kg, single dose).
For CN1C(=O)c2ccccc2[S@+]([O-])c2ccc(C(=O)NCCc3cccs3)cc21, the Cmax was 1720 ng/g (male C57BL/6 mouse, brain; intraperitoneal, 30 mg/kg, single dose).
For CC(C)Oc1c(NC(=O)c2ccc(NC(=O)[C@H](CC(N)=O)NC(=O)c3ccc(NC(=O)c4ccc(C#N)cc4)cc3)cc2)ccc(C(=O)Nc2ccc(C(=O)O)cc2)c1O, the Cmax was 129 ng/mL (male CD-1 mouse, plasma; subcutaneous, 5 mg/kg, single dose).
With Cc1nc(-c2cnc(NC(C)C)n(C)c2=O)ccc1Oc1ccnc(-c2cnn(C)c2)c1 the Cmax was 9350 ng/mL (female mouse, plasma; oral, 30 mg/kg, single dose).
The Cmax of CCc1cc(OC)c2nccc(N3CCc4c(cc(Cn5ccnc5)cc4-c4cn(C)nc4C(F)(F)F)C3=O)c2c1 is reported as 29000 ng/mL (male CD-1 mouse, plasma; oral, 50 mg/kg).
For Nc1nc(-c2ccccc2)nc2[nH]nc(Nc3ccc(C(F)(F)F)cc3)c12, the Cmax was 1250 ng/mL (mouse, plasma; oral, 100 mg/kg).
FC(F)(F)Oc1ccc(Nc2cc(-c3cn[nH]c3)ncn2)cc1 gave a Cmax of 3400 ng/mL (male BALB/c mouse, plasma; oral, 20 mg/kg).
With CN1CCC[C@H](CN2c3ccccc3Sc3ccccc32)C1.Cl the Cmax was 1560 ng/mL (mouse, plasma; intraperitoneal, 32 mg/kg, single dose).
CN1CCN(C(=O)CN[C@@H]2C[C@H]2c2ccc(OCc3ccccc3)cc2)CC1 gave a Cmax of 542 ng/mL (mouse, plasma; intraperitoneal, 10 mg/kg).
CCc1cc(C(=O)NC)c2nccc(N3CCc4c(cc(Cn5ccnc5)cc4-c4cn(C)nc4C(F)(F)F)C3=O)c2c1 has a Cmax of 131000 ng/mL (male CD-1 mouse, plasma; oral, 150 mg/kg).
C=CC(=O)N1CC2CC(n3nc(-c4ccc(C(=O)Nc5ccccn5)cc4)c4c(N)ncnc43)CC2C1 (centres unmarked) gave a Cmax of 703 ng/mL (SCID mouse, plasma; oral, 3 mg/kg).
The Cmax of O=C(CCCCCC(=O)NN=Cc1ccc(-c2ccccc2)cc1)NO is reported as 0.06 µM (C57BL/6 mouse, brain; intraperitoneal, 25 mg/kg, single dose).
CCOc1ccc(Cc2cc([C@@H]3O[C@H](CO)[C@@H](O)[C@H](O)[C@H]3O)ccc2Cl)cc1 has a Cmax of 207 ng/mL (male C57BL/6 mouse, plasma; oral, 1 mg/kg).
With COc1ccc([C@@]23Oc4cc(OC)cc(OC)c4[C@]2(O)[C@H](O)[C@H](C(=O)N(C)C)[C@H]3c2ccccc2)cc1 the Cmax was about 4 µM (mouse, plasma; intraperitoneal, 5 mg/kg).
With CNC(=O)c1cc(Oc2ccc(NC(=O)Nc3ccc(Cl)c(C(F)(F)F)c3)c(F)c2)ccn1 the Cmax was 3300 ng/mL (male mouse, plasma; oral, 10 mg/kg, single dose).
For CC[C@H](C)[C@@H]1NC(=O)[C@@](C)(NC(=O)[C@H](CCCNC(=N)N)NC(=O)[C@H](CC(C)C)NC(=O)[C@@H](NC(=O)[C@H](CCC(N)=O)NC(=O)[C@H](CC(C)C)NC(C)=O)[C@@H](C)O)CCCC=CCCC[C@@](C)(C(=O)N[C@@H](CC(C)C)C(=O)N[C@@H](Cc2ccc3ccccc3c2)C(N)=O)NC(=O)[C@H](CCCNC(=N)N)NC(=O)[C@H](CCC(N)=O)NC1=O, the Cmax was 41 µM (male BALB/c mouse, plasma; intravenous, 5 mg/kg).
CC(C)(O)c1cn(-c2ccc(-c3cc(F)c(CO)c(S(C)(=O)=O)c3)cc2F)c(C(C)(C)c2c(Cl)cccc2Cl)n1 has a Cmax of 0.71 µM (male C57BL/6 mouse, serum; oral, 10 mg/kg).
The Cmax of COc1nc(-c2cc(C)c(N[C@@H](C)c3ccc(F)cc3)nn2)ccc1-n1cnc(C)c1 is reported as 1530 ng/mL (male CD-1 mouse, plasma; oral, 5 mg/kg, single dose).
With Cc1cc(Nc2ccc(S(F)(F)(F)(F)F)cc2)n2ccnc2n1 the Cmax was 29 µM (male Swiss mouse, plasma; oral, 100 mg/kg, single dose).
With Cc1c(C(=O)NN2CCCCC2)nn(-c2ccc(Cl)cc2Cl)c1-c1ccc(Cl)cc1 the Cmax was 1.05 µM (mouse, plasma; oral, 20 µmol/kg, single dose).
For Cc1ncsc1-c1ccc(CNC(=O)[C@@H]2C[C@@H](O)CN2C(=O)[C@@H](NC(=O)CCCCCCCCCC(=O)N2CCN(CC[C@H](NC(=O)C3(N)CCN(c4ncnc5[nH]ccc45)CC3)c3ccc(Cl)cc3)CC2)C(C)(C)C)cc1, the Cmax was 10 µM (mouse, plasma; intraperitoneal, 75 mg/kg, single dose).
The Cmax of Cn1cnc2c(F)c(Nc3ccc(Br)cc3Cl)c(C(=O)NOCCO)cc21 is reported as 1340 ng/g (nude mouse, liver; oral, 5 mg/kg, single dose, tumour-bearing).
CS(=O)(=O)CCNCc1ccc(-c2ccc3ncnc(Nc4ccc(OCc5cccc(F)c5)c(Cl)c4)c3c2)o1 has a Cmax of 16600 ng/mL (nude mouse, plasma; oral, 200 mg/kg, single dose).
For CC(=O)O[C@H]1C(=O)[C@@]2(C)[C@H]([C@H](OC(=O)c3ccccc3)[C@]3(O)C[C@H](OC(=O)[C@H](O)[C@@H](NC(=O)c4ccccc4)c4ccccc4)C(C)=C1C3(C)C)[C@]1(OC(C)=O)CO[C@@H]1C[C@@H]2O, the Cmax was 3700 ng/g (SCID mouse, tumour; intraperitoneal, 10 mg/kg, single dose, tumour-bearing).
With COc1nc(-c2cc(C)c(N[C@@H](C)c3c(F)cc(F)cc3F)nn2)ccc1-n1cnc(C)c1 the Cmax was 858 ng/mL (male CD-1 mouse, plasma; intravenous, 1 mg/kg, single dose).
OC[C@H]1O[C@@H](c2ccc(Cl)c(Cc3ccc(O[C@H]4CCOC4)cc3)c2)[C@H](O)[C@@H](O)[C@@H]1O has a Cmax of 2460 ng/mL (CD-1 mouse, plasma; oral, 10 mg/kg).
With COc1cc(OC)c2nccc(N3CCc4c(cc(Cn5ccnc5)cc4-c4cn(C)nc4C(F)(F)F)C3=O)c2c1 the Cmax was 19700 ng/mL (male CD-1 mouse, plasma; oral, 50 mg/kg).
With COc1nc(-c2cc(C)c(N[C@@H](C)c3cc(F)cc(F)c3)nn2)ccc1-n1cnc(C)c1 the Cmax was 1180 ng/mL (male CD-1 mouse, plasma; oral, 5 mg/kg, single dose).
With COc1ccc2nccc(N3CCc4c(cc(Cn5ccnc5)cc4-c4cn(C)nc4C(F)(F)F)C3=O)c2c1 the Cmax was 1150 ng/mL (male CD-1 mouse, plasma; oral, 10 mg/kg).
CC(C)(C)c1ccc(O)c(CN(Cc2cc(C(C)(C)C)ccc2O)C2CCC(NC(N)=O)CC2)c1 (centres unmarked) has a Cmax of 1610 ng/g (male C57BL/6 mouse, brain; intraperitoneal, 25 mg/kg, single dose).
For CSc1cc(Oc2ccnc3[nH]c(=O)cnc23)ccc1NC(=O)Nc1cc(C(C)(C)C)nn1-c1ccccc1, the Cmax was 54.2 µM (BALB/c mouse, plasma; oral, 10 mg/kg).
NS(=O)(=O)c1ccc(-c2cc(Nc3ccc(OC(F)(F)F)cc3)ncn2)cc1 gave a Cmax of 2000 ng/mL (male BALB/c mouse, plasma; oral, 20 mg/kg).
The Cmax of Cc1ccc2cncc(N3CCc4c(cc(Cn5ccnc5)cc4-c4cn(C)nc4C(F)(F)F)C3=O)c2c1 is reported as 2680 ng/mL (male CD-1 mouse, plasma; oral, 10 mg/kg).
CNC(=O)c1ccccc1Nc1cc(Nc2ccc(N3CCOCC3)cc2OC)ncc1C(F)(F)F gave a Cmax of about 14 µM (BALB/c mouse, plasma; oral, 150 mg/kg).
For Cc1nc2ccc(F)cc2n1-c1nc(N)c(F)c(Nc2ccc(C(F)(F)F)cc2)n1, the Cmax was 1160 ng/mL (nude mouse, plasma; oral, 10 mg/kg).
O=C(NO)c1ccc(CN(c2cnccn2)c2cnccn2)cc1 has a Cmax of 300 ng/mL (male C57BL/6 mouse, plasma; oral, 200 mg/kg, multiple doses, once daily, tumour-bearing).
The Cmax of Cc1c2c(n(-c3ccc(Cl)cc3Cl)c1-c1ccc(OS(=O)(=O)CCC(F)(F)F)cc1)CCN(N1CCCCC1)C2=O is reported as 0.48 µM (mouse, plasma; oral, 6 µmol/kg, single dose).
